Measurements reported in ChEMBL document CHEMBL1781961, “Synthesis and in vitro antibacterial activity of 7-(3-alkoxyimino-4-amino-4-methylpiperidin-1-yl) fluoroquinolone derivatives” (Eur J Med Chem, 2011).
≈ marks a conversion by molar mass, not a printed value.

How the values were obtained:
[1] = system: Staphylococcus epidermidis; assay: Antibacterial activity against 10^4 CFU methicillin-resistant Staphylococcus epidermidis 09-2 after 18 hrs by CLSI agar dilution method; type: functional; conditions: 09-2, 18 h
[2] = system: Streptococcus pneumoniae; assay: Antibacterial activity against 10^4 CFU Streptococcus pneumoniae 08-4 after 18 hrs by CLSI agar dilution method; type: functional; conditions: 08-4, 18 h
[3] = system: Escherichia coli; assay: Antibacterial activity against 10^4 CFU Escherichia coli 08-21 after 18 hrs by CLSI agar dilution method; type: functional; conditions: 08-21, 18 h
[4] = system: Klebsiella pneumoniae; assay: Antibacterial activity against 10^4 CFU Klebsiella pneumoniae 09-23 after 18 hrs by CLSI agar dilution method; type: functional; conditions: 09-23, 18 h
[5] = system: Pseudomonas aeruginosa; assay: Antibacterial activity against 10^4 CFU Pseudomonas aeruginosa 09-32 after 18 hrs by CLSI agar dilution method; type: functional; conditions: 09-32, 18 h
[6] = system: Enterococcus faecalis; assay: Antibacterial activity against 10^4 CFU Enterococcus faecalis 08-10 after 18 hrs by CLSI agar dilution method; type: functional; conditions: 08-10, 18 h
[7] = system: Enterococcus faecium; assay: Antibacterial activity against 10^4 CFU Enterococcus faecium 08-2 after 18 hrs by CLSI agar dilution method; type: functional; conditions: 08-2, 18 h
[8] = Cytotoxicity against MDCK cells after 48 hrs by CPE assay; type: cell-based, Canis lupus familiaris; conditions: dog
In short: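 MDCK cells kept in Minimum Essential Medium with Earle's salt plus 10% fetal bovine serum at 37 °C, 5% CO₂. […] Medium then replaced by assay medium with or without compound. After 48 h exposure, viability read by CPE assay. CC₅₀ calculated by Reed–Muench analysis.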

[9] = system: Klebsiella pneumoniae; assay: Antibacterial activity against 10^4 CFU Klebsiella pneumoniae 09-22 after 18 hrs by CLSI agar dilution method; type: functional; conditions: 09-22, 18 h
[10] = system: Staphylococcus epidermidis; assay: Antibacterial activity against 10^4 CFU methicillin-sensitive Staphylococcus epidermidis 09-6 after 18 hrs by CLSI agar dilution method; type: functional; conditions: 09-6, 18 h
[11] = system: Pseudomonas aeruginosa; assay: Antibacterial activity against 10^4 CFU Pseudomonas aeruginosa ATCC 27853 after 18 hrs by CLSI agar dilution method; type: functional; conditions: ATCC 27853, 18 h
[12] = system: Staphylococcus aureus; assay: Antibacterial activity against 10^4 CFU methicillin-resistant Staphylococcus aureus 08-1 after 18 hrs by CLSI agar dilution method; type: functional; conditions: 08-1, 18 h
[13] = system: Escherichia coli; assay: Antibacterial activity against 10^4 CFU Escherichia coli ATCC 25922 after 18 hrs by CLSI agar dilution method; type: functional; conditions: ATCC 25922, 18 h
[14] = system: Staphylococcus aureus; assay: Antibacterial activity against 10^4 CFU Staphylococcus aureus ATCC 25923 after 18 hrs by CLSI agar dilution method; type: functional; conditions: ATCC 25923, 18 h
[15] = system: Enterococcus faecalis; assay: Antibacterial activity against 10^4 CFU Enterococcus faecalis 08-12 after 18 hrs by CLSI agar dilution method; type: functional; conditions: 08-12, 18 h
[16] = system: Staphylococcus aureus; assay: Antibacterial activity against 10^4 CFU methicillin-sensitive Staphylococcus aureus 08-1 after 18 hrs by CLSI agar dilution method; type: functional; conditions: 08-1, 18 h
[17] = system: Enterococcus faecium; assay: Antibacterial activity against 10^4 CFU Enterococcus faecium 06-7 after 18 hrs by CLSI agar dilution method; type: functional; conditions: 06-7, 18 h

| SMILES | MIC [1] | MIC [2] | MIC [3] | MIC [4] | MIC [5] | MIC [6] | MIC [7] | CC50 at 48 h [8] | MIC [9] | MIC [10] | MIC [11] | MIC [12] | MIC [13] | MIC [14] | MIC [15] | MIC [16] | MIC [17] |
| --- | --- | --- | --- | --- | --- | --- | --- | --- | --- | --- | --- | --- | --- | --- | --- | --- | --- |
| CO/N=C1\CN(c2c(F)cc3c(=O)c(C(=O)O)cn(C4CC4)c3c2OC(F)F)CCC1(C)N (configuration not stated) | 0.25 µg/mL (≈ 0.534 µM) | 0.25 µg/mL (≈ 0.534 µM) | > 128 µg/mL | > 128 µg/mL | 2 µg/mL (≈ 4.27 µM) | 8 µg/mL (≈ 17.1 µM) | > 128 µg/mL | 1070 µM | 2 µg/mL (≈ 4.27 µM) | 0.25 µg/mL (≈ 0.534 µM) | 4 µg/mL (≈ 8.54 µM) | 0.25 µg/mL (≈ 0.534 µM) | 128 µg/mL (≈ 273 µM) | 0.25 µg/mL (≈ 0.534 µM) | > 128 µg/mL | 0.25 µg/mL (≈ 0.534 µM) | > 128 µg/mL |
| COc1c(N2C[C@@H]3CCCN[C@@H]3C2)c(F)cc2c(=O)c(C(=O)O)cn(C3CC3)c12 [MOXIFLOXACIN] |  |  |  |  |  |  |  | 161 µM |  |  |  |  |  |  |  |  |  |
| CCn1cc(C(=O)O)c(=O)c2cc(F)c(N3CCC(C)(N)/C(=N/OC)C3)c(F)c21 (configuration not stated) | 0.25 µg/mL (≈ 0.612 µM) | 0.25 µg/mL (≈ 0.612 µM) | > 128 µg/mL | 64 µg/mL (≈ 157 µM) | 4 µg/mL (≈ 9.79 µM) | 32 µg/mL (≈ 78.4 µM) | > 128 µg/mL | 433 µM | 32 µg/mL (≈ 78.4 µM) | 0.25 µg/mL (≈ 0.612 µM) | 4 µg/mL (≈ 9.79 µM) | 0.25 µg/mL (≈ 0.612 µM) | 128 µg/mL (≈ 313 µM) | 0.5 µg/mL (≈ 1.22 µM) | 64 µg/mL (≈ 157 µM) | 0.25 µg/mL (≈ 0.612 µM) | > 128 µg/mL |
| CO/N=C1\CN(c2c(F)cc3c(=O)c(C(=O)O)cn(CCF)c3c2F)CCC1(C)N (configuration not stated) | 0.25 µg/mL (≈ 0.586 µM) | 2 µg/mL (≈ 4.69 µM) | 32 µg/mL (≈ 75 µM) | 32 µg/mL (≈ 75 µM) | 0.5 µg/mL (≈ 1.17 µM) | 128 µg/mL (≈ 300 µM) | 32 µg/mL (≈ 75 µM) | 36.6 µM | 16 µg/mL (≈ 37.5 µM) | 0.25 µg/mL (≈ 0.586 µM) | 2 µg/mL (≈ 4.69 µM) | 0.25 µg/mL (≈ 0.586 µM) | 32 µg/mL (≈ 75 µM) | 0.125 µg/mL (≈ 0.293 µM) | 32 µg/mL (≈ 75 µM) | 0.25 µg/mL (≈ 0.586 µM) | 128 µg/mL (≈ 300 µM) |
| CCO/N=C1\CN(c2c(F)cc3c(=O)c(C(=O)O)cn(CC)c3c2F)CCC1(C)N (configuration not stated) | 0.25 µg/mL (≈ 0.592 µM) | 0.25 µg/mL (≈ 0.592 µM) | > 128 µg/mL | > 128 µg/mL | 64 µg/mL (≈ 152 µM) | 4 µg/mL (≈ 9.47 µM) | > 128 µg/mL | 592 µM | > 128 µg/mL | 0.25 µg/mL (≈ 0.592 µM) | 4 µg/mL (≈ 9.47 µM) | 0.25 µg/mL (≈ 0.592 µM) | > 128 µg/mL | 0.25 µg/mL (≈ 0.592 µM) | > 128 µg/mL | 0.25 µg/mL (≈ 0.592 µM) | > 128 µg/mL |
| C[C@H]1COc2c(N3CCN(C)CC3)c(F)cc3c(=O)c(C(=O)O)cn1c23.C[C@H]1COc2c(N3CCN(C)CC3)c(F)cc3c(=O)c(C(=O)O)cn1c23.O [LEVOFLOXACIN] | 0.25 µg/mL |  | 16 µg/mL | 16 µg/mL | 16 µg/mL | 8 µg/mL | 4 µg/mL |  | 16 µg/mL | 4 µg/mL |  | 0.125 µg/mL | 2 µg/mL | 0.25 µg/mL | 8 µg/mL | 0.125 µg/mL | 16 µg/mL |
| CCO/N=C1\CN(c2c(F)cc3c(=O)c(C(=O)O)cn4c3c2OC[C@@H]4C)CCC1(C)N (some centres not stated) | 0.25 µg/mL (≈ 0.578 µM) | 2 µg/mL (≈ 4.62 µM) | 64 µg/mL (≈ 148 µM) | 2 µg/mL (≈ 4.62 µM) | 64 µg/mL (≈ 148 µM) | 32 µg/mL (≈ 74 µM) | 32 µg/mL (≈ 74 µM) | 1160 µM | 64 µg/mL (≈ 148 µM) | 0.25 µg/mL (≈ 0.578 µM) | 4 µg/mL (≈ 9.25 µM) | 0.25 µg/mL (≈ 0.578 µM) | 32 µg/mL (≈ 74 µM) | 0.25 µg/mL (≈ 0.578 µM) | 64 µg/mL (≈ 148 µM) | 0.25 µg/mL (≈ 0.578 µM) | > 128 µg/mL |
| CO/N=C1\CN(c2nc3c(cc2F)c(=O)c(C(=O)O)cn3-c2ccc(F)cc2F)CCC1(C)N (configuration not stated) | 0.25 µg/mL (≈ 0.526 µM) | 1 µg/mL (≈ 2.1 µM) | > 128 µg/mL | 64 µg/mL (≈ 135 µM) | 0.25 µg/mL (≈ 0.526 µM) | 64 µg/mL (≈ 135 µM) | > 128 µg/mL | 93 µM | 64 µg/mL (≈ 135 µM) | 0.25 µg/mL (≈ 0.526 µM) | 4 µg/mL (≈ 8.41 µM) | 0.25 µg/mL (≈ 0.526 µM) | 16 µg/mL (≈ 33.7 µM) | 0.25 µg/mL (≈ 0.526 µM) | 64 µg/mL (≈ 135 µM) | 0.25 µg/mL (≈ 0.526 µM) | > 128 µg/mL |
